According to ChEMBL document CHEMBL1944580, “Synthesis of novel sulfonamide-1,2,4-triazoles, 1,3,4-thiadiazoles and 1,3,4-oxadiazoles, as potential antibacterial and antifungal agents. Biological evaluation and conformational analysis studies” (2012):
In brackets after ≈: the same amount, converted by molar mass.

What was measured:
Staphylococcus aureus [1] = assay: Antibacterial activity against Staphylococcus aureus ATCC 6538 after 24 hrs by micro dilution method; format: functional; settings: ATCC 6538, 24 h
Procedure, shortened: (§1)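 Microdilution MIC in 96-well plates. Bacterial suspensions adjusted in sterile saline to 1.0 × 10^5 CFU/ml, giving 1.0 × 10^4 cfu per well in LB broth. Compounds tested at up to 1 mg/ml. Plates incubated 24 h. MIC taken as the lowest concentration with no visible growth under a binocular microscope. OD at 655 nm was also read against a blank and the positive control. Streptomycin and ampicillin were the positive controls.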

Bacillus cereus [2] = assay: Antibacterial activity against Bacillus cereus clinical isolate after 24 hrs by micro dilution method; format: functional; procedure, shortened: as §1
Micrococcus flavus [3] = assay: Antibacterial activity against Micrococcus flavus ATCC 10240 after 24 hrs by micro dilution method; format: functional; settings: ATCC 10240, 24 h; procedure, shortened: as §1
Listeria monocytogenes [4] = assay: Antibacterial activity against Listeria monocytogenes NCTC 7973 after 24 hrs by micro dilution method; format: functional; settings: NCTC 7973, 24 h; procedure, shortened: as §1
Pseudomonas aeruginosa [5] = assay: Antibacterial activity against Pseudomonas aeruginosa ATCC 27853 after 24 hrs by micro dilution method; format: functional; settings: ATCC 27853, 24 h; procedure, shortened: as §1
Enterobacter cloacae [6] = assay: Antibacterial activity against Enterobacter cloacae human isolate after 24 hrs by micro dilution method; format: functional; procedure, shortened: as §1
Salmonella typhimurium [7] = assay: Antibacterial activity against Salmonella Typhimurium ATCC 13311 after 24 hrs by micro dilution method; format: functional, Salmonella enterica subsp. enterica serovar Typhimurium; settings: Salmonella enterica, ATCC 13311, 24 h; procedure, shortened: as §1
Escherichia coli [8] = assay: Antibacterial activity against Escherichia coli ATCC 35210 after 24 hrs by micro dilution method; format: functional; settings: ATCC 35210, 24 h; procedure, shortened: as §1
Staphylococcus aureus [9] = assay: Antibacterial activity against Staphylococcus aureus ATCC 6538 treated for 24 hrs followed by sub-cultivated for 72 hrs by micro dilution method; format: functional
Procedure, shortened: (§2)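 2 µl from each well was serially subcultured into 100 µl fresh broth per well and incubated a further 72 h. MBC is the lowest concentration with no visible growth, taken as 99.5% killing of the original inoculum. Streptomycin and ampicillin were the positive controls.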

Bacillus cereus [10] = assay: Antibacterial activity against Bacillus cereus clinical isolate treated for 24 hrs followed by sub-cultivated for 72 hrs by micro dilution method; format: functional; procedure, shortened: as §2
Micrococcus flavus [11] = assay: Antibacterial activity against Micrococcus flavus ATCC 10240 treated for 24 hrs followed by sub-cultivated for 72 hrs by micro dilution method; format: functional; procedure, shortened: as §2
Listeria monocytogenes [12] = assay: Antibacterial activity against Listeria monocytogenes NCTC 7973 treated for 24 hrs followed by sub-cultivated for 72 hrs by micro dilution method; format: functional; procedure, shortened: as §2
Pseudomonas aeruginosa [13] = assay: Antibacterial activity against Pseudomonas aeruginosa ATCC 27853 treated for 24 hrs followed by sub-cultivated for 72 hrs by micro dilution method; format: functional; procedure, shortened: as §2
Enterobacter cloacae [14] = assay: Antibacterial activity against Enterobacter cloacae human isolate treated for 24 hrs followed by sub-cultivated for 72 hrs by micro dilution method; format: functional; procedure, shortened: as §2
Salmonella typhimurium [15] = assay: Antibacterial activity against Salmonella Typhimurium ATCC 13311 treated for 24 hrs followed by sub-cultivated for 72 hrs by micro dilution method; format: functional, Salmonella enterica subsp. enterica serovar Typhimurium; settings: Salmonella enterica; procedure, shortened: as §2
Escherichia coli [16] = assay: Antibacterial activity against Escherichia coli ATCC 35210 treated for 24 hrs followed by sub-cultivated for 72 hrs by micro dilution method; format: functional; procedure, shortened: as §2
Talaromyces funiculosus [17] = assay: Antifungal activity against Penicillium funiculosum ATCC 36839 after 72 hrs by serial dilution method; format: functional; settings: ATCC 36839, 72 h
Procedure, shortened: (§3)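 Modified microdilution MIC. Spores were washed from malt agar cultures with sterile 0.85% saline containing 0.1% Tween 80 and adjusted to about 1.0 × 10^5 per 100 µl well in malt broth. Compounds were dissolved in DMSO (1 mg/ml). Plates incubated 72 h at 28 °C. MIC is the lowest concentration with no visible growth under a binocular microscope. Bifonazole and ketoconazole were the references.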

Penicillium ochrochloron [18] = assay: Antifungal activity against Penicillium ochrochloron ATCC 9112 after 72 hrs by serial dilution method; format: functional; settings: ATCC 9112, 72 h; procedure, shortened: as §3
Trichoderma viride [19] = assay: Antifungal activity against Trichoderma viride IAM 5061 after 72 hrs by serial dilution method; format: functional; settings: IAM 5061, 72 h; procedure, shortened: as §3
Aspergillus fumigatus [20] = assay: Antifungal activity against Aspergillus fumigatus human isolate after 72 hrs by serial dilution method; format: functional; procedure, shortened: as §3
Aspergillus niger [21] = assay: Antifungal activity against Aspergillus niger ATCC 6275 after 72 hrs by serial dilution method; format: functional; settings: ATCC 6275, 72 h; procedure, shortened: as §3
Aspergillus flavus [22] = assay: Antifungal activity against Aspergillus flavus ATCC 9643 after 72 hrs by serial dilution method; format: functional; settings: ATCC 9643, 72 h; procedure, shortened: as §3
Aspergillus versicolor [23] = assay: Antifungal activity against Aspergillus versicolor ATCC 11730 after 72 hrs by serial dilution method; format: functional; settings: ATCC 11730, 72 h; procedure, shortened: as §3
Fulvia fulva [24] = assay: Antifungal activity against Fulvia fulva after 72 hrs by serial dilution method; format: functional; procedure, shortened: as §3
Talaromyces funiculosus [25] = assay: Antifungal activity against Penicillium funiculosum ATCC 36839 treated for 72 hrs followed by sub-cultivated for 5 days by serial dilution method; format: functional
Procedure, shortened: (§4)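 MFC obtained after the 72 h, 28 °C malt-broth microdilution (spore inoculum about 1.0 × 10^5 per well, compounds from 1 mg/ml DMSO). 2 µl was serially subcultured into 100 µl broth per well and incubated a further 5 days at 28 °C. MFC is the lowest concentration with no visible growth, taken as 99.5% killing of the original inoculum.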

Penicillium ochrochloron [26] = assay: Antifungal activity against Penicillium ochrochloron ATCC 9112 treated for 72 hrs followed by sub-cultivated for 5 days by serial dilution method; format: functional; procedure, shortened: as §4
Trichoderma viride [27] = assay: Antifungal activity against Trichoderma viride IAM 5061 treated for 72 hrs followed by sub-cultivated for 5 days by serial dilution method; format: functional; procedure, shortened: as §4
Aspergillus fumigatus [28] = assay: Antifungal activity against Aspergillus fumigatus human isolate treated for 72 hrs followed by sub-cultivated for 5 days by serial dilution method; format: functional; procedure, shortened: as §4
Aspergillus niger [29] = assay: Antifungal activity against Aspergillus niger ATCC 6275 treated for 72 hrs followed by sub-cultivated for 5 days by serial dilution method; format: functional; procedure, shortened: as §4
Aspergillus flavus [30] = assay: Antifungal activity against Aspergillus flavus ATCC 9643 treated for 72 hrs followed by sub-cultivated for 5 days by serial dilution method; format: functional; procedure, shortened: as §4
Aspergillus versicolor [31] = assay: Antifungal activity against Aspergillus versicolor ATCC 11730 treated for 72 hrs followed by sub-cultivated for 5 days by serial dilution method; format: functional; procedure, shortened: as §4
Fulvia fulva [32] = assay: Antifungal activity against Fulvia fulva treated for 72 hrs followed by sub-cultivated for 5 days by serial dilution method; format: functional; procedure, shortened: as §4

| MIC (Staphylococcus aureus [1]) [µM] | MIC (Bacillus cereus [2]) [µM] | MIC (Micrococcus flavus [3]) [µM] | MIC (Listeria monocytogenes [4]) [µM] | MIC (Pseudomonas aeruginosa [5]) [µM] | MIC (Enterobacter cloacae [6]) [µM] | MIC (Salmonella typhimurium [7]) [µM] | MIC (Escherichia coli [8]) [µM] | MIC (Talaromyces funiculosus [17]) [µM] | MIC (Penicillium ochrochloron [18]) [µM] | MIC (Trichoderma viride [19]) [µM] | MIC (Aspergillus fumigatus [20]) [µM] | SMILES | MBC (Staphylococcus aureus [9]) [µM] | MBC (Bacillus cereus [10]) [µM] | MBC (Micrococcus flavus [11]) [µM] | MBC (Listeria monocytogenes [12]) [µM] | MBC (Pseudomonas aeruginosa [13]) [µM] | MBC (Enterobacter cloacae [14]) [µM] | MBC (Salmonella typhimurium [15]) [µM] | MBC (Escherichia coli [16]) [µM] | also measured |
| --- | --- | --- | --- | --- | --- | --- | --- | --- | --- | --- | --- | --- | --- | --- | --- | --- | --- | --- | --- | --- | --- |
| 140 (≈ 51.9 µg/mL) | 140 (≈ 51.9 µg/mL) | 270 (≈ 100 µg/mL) | 270 (≈ 100 µg/mL) | 270 (≈ 100 µg/mL) | 670 (≈ 248 µg/mL) | 140 (≈ 51.9 µg/mL) | 140 (≈ 51.9 µg/mL) | 140 (≈ 51.9 µg/mL) | 140 (≈ 51.9 µg/mL) | 30 (≈ 11.1 µg/mL) | 270 (≈ 100 µg/mL) | CCNc1nnc(Cc2cc(OC)c(OC)cc2S(=O)(=O)N(C)C)o1 | 270 (≈ 100 µg/mL) | 270 (≈ 100 µg/mL) | 540 (≈ 200 µg/mL) | 540 (≈ 200 µg/mL) | 540 (≈ 200 µg/mL) | 670 (≈ 248 µg/mL) | 270 (≈ 100 µg/mL) | 270 (≈ 100 µg/mL) | MIC (Aspergillus niger [21]): 140 µM (≈ 51.9 µg/mL); MIC (Aspergillus flavus [22]): 140 µM (≈ 51.9 µg/mL); MIC (Aspergillus versicolor [23]): 140 µM (≈ 51.9 µg/mL); MIC (Fulvia fulva [24]): 270 µM (≈ 100 µg/mL); MFC (Talaromyces funiculosus [25]): 270 µM (≈ 100 µg/mL); MFC (Penicillium ochrochloron [26]): 270 µM (≈ 100 µg/mL); MFC (Trichoderma viride [27]): 30 µM (≈ 11.1 µg/mL); MFC (Aspergillus fumigatus [28]): 270 µM (≈ 100 µg/mL); MFC (Aspergillus niger [29]): 140 µM (≈ 51.9 µg/mL); MFC (Aspergillus flavus [30]): 400 µM (≈ 148 µg/mL); MFC (Aspergillus versicolor [31]): 400 µM (≈ 148 µg/mL); MFC (Fulvia fulva [32]): 270 µM (≈ 100 µg/mL) |
| 260 (≈ 100 µg/mL) | 260 (≈ 100 µg/mL) | 130 (≈ 50 µg/mL) | 130 (≈ 50 µg/mL) | 260 (≈ 100 µg/mL) | 630 (≈ 242 µg/mL) | 130 (≈ 50 µg/mL) | 630 (≈ 242 µg/mL) | 260 (≈ 100 µg/mL) | 130 (≈ 50 µg/mL) | 70 (≈ 26.9 µg/mL) | 130 (≈ 50 µg/mL) | CCCNc1nnc(Cc2cc(OC)c(OC)cc2S(=O)(=O)N(C)C)o1 | 260 (≈ 100 µg/mL) | 260 (≈ 100 µg/mL) | 260 (≈ 100 µg/mL) | 260 (≈ 100 µg/mL) | 260 (≈ 100 µg/mL) | 750 (≈ 288 µg/mL) | 260 (≈ 100 µg/mL) | 630 (≈ 242 µg/mL) | MIC (Aspergillus niger [21]): 130 µM (≈ 50 µg/mL); MIC (Aspergillus flavus [22]): 130 µM (≈ 50 µg/mL); MIC (Aspergillus versicolor [23]): 260 µM (≈ 100 µg/mL); MIC (Fulvia fulva [24]): 130 µM (≈ 50 µg/mL); MFC (Talaromyces funiculosus [25]): 780 µM (≈ 300 µg/mL); MFC (Penicillium ochrochloron [26]): 260 µM (≈ 100 µg/mL); MFC (Trichoderma viride [27]): 130 µM (≈ 50 µg/mL); MFC (Aspergillus fumigatus [28]): 260 µM (≈ 100 µg/mL); MFC (Aspergillus niger [29]): 390 µM (≈ 150 µg/mL); MFC (Aspergillus flavus [30]): 390 µM (≈ 150 µg/mL); MFC (Aspergillus versicolor [31]): 390 µM (≈ 150 µg/mL); MFC (Fulvia fulva [32]): 260 µM (≈ 100 µg/mL) |
